One data set concerns the target KCa3.1 channel (Homo sapiens, UniProt O15554). Description: whole-cell patch clamp on A549-3R cells, 1-EBIO activated KCa3.1 current. It is filed as cell-based. On the technique in general: The patch-clamp technique gives a direct electrical read-out from membranes.
Data set [1] in a line: chemical stability under 18F-labelling conditions. It is filed as physicochemical. The conditions noted are these: 10 min, DMF.
A short description of data set [2]: in vitro metabolism with mouse liver microsomes and NADPH, LC-MS/MS. It is filed as in vitro ADME. The conditions noted are these: mouse liver microsomes, NADPH, 37 °C, 90 min. A digest of the protocol: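 The non-radioactive fluorinated reference compound was incubated with mouse liver microsomes and NADPH at 37 °C for 90 min. The reaction was stopped with CH3CN/CH3OH (1:1), cooled and centrifuged to remove protein. The supernatant was analysed by ESI LC-MS/MS (qToF). The metabolite was assigned from the accurate m/z of the [M + H]+ ion against the calculated exact mass.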
A general note: Liver microsomes are a subcellular fraction often used to study metabolism.

Chain of KCa3.1 channel (O15554 whole entry): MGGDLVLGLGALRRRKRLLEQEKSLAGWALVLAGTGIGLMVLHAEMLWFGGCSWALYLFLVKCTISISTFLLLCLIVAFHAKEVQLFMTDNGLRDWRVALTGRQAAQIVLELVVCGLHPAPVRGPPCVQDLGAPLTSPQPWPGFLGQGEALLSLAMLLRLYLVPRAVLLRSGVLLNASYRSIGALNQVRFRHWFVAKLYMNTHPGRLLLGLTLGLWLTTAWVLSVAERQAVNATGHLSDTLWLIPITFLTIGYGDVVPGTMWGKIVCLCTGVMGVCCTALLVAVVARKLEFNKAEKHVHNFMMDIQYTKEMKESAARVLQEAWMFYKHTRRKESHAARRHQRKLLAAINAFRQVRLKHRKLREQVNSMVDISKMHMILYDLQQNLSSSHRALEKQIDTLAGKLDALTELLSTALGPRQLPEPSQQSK

Consider `NC(=O)C(c1ccccc1)(c1ccc(F)cc1)c1ccc(F)cc1` [senicapoc], for which the “effect on 1-EBIO activated KCa3.1 mediated current” value at KCa3.1 channel (senicapoc 1 μM, applied consecutively after 28, n = 5) was “complete inhibition”. The “Stability (TLC)” value in data set [1] ((NH4)2C2O4 (5 eq.), 90 °C) is recorded as “Stable”; in data set [1] ((NH4)2C2O4 (5 eq.), 110 °C), “Stable”; in data set [1] ((NH4)2C2O4 (5 eq.), 130 °C) it was “Stable”; in data set [1] (K2CO3 (5 eq.), 90 °C), “Partial decomposition”; in data set [1] (K2CO3 (5 eq.), 110 °C), “Partial decomposition”; in data set [1] (K2CO3 (5 eq.), 130 °C), “Complete decomposition”. The “Stability (TLC)” value in data set [1] (TBAF (5 eq.), 90 °C) is listed as “Complete decomposition”; in data set [1] (TBAF (5 eq.), 110 °C) it was “Complete decomposition”; in data set [1] (TBAF (5 eq.), 130 °C), “Complete decomposition”; in data set [1] (no base, 130 °C) it was “Stable”.
Regarding `CCn1c(=O)[nH]c2ccccc21` [1-EBIO, 1-ethyl-2-benzimidazolone], the “effect on current (current density) in patch clamp” value at KCa3.1 channel (1-EBIO 50 μM, applied 2-5 min, n = 5) is given as “increased outward current”.
In the case of `NC(=O)C(c1ccccc1)(c1ccc(F)cc1)c1ccc(OCCF)cc1` (centres unmarked) [compound 28], in data set [2], the main metabolite entry is “phenol 9”. Further, the “effect on 1-EBIO activated KCa3.1 mediated current” value at KCa3.1 channel (28 at 10 μM after 1-EBIO 50 μM, n = 5) is on record as “reduced ionic current”.

The values above are taken from publication PMC9041111 (RSC Advances, 2021).
